Experimental data as given in ChEMBL document CHEMBL1126303, “Syntheses and affinities of novel organometallic-labeled estradiol derivatives: a structure-affinity relationship” (J Med Chem, 1992).
Where “and” joins values, the source holds several entries; their conditions need not be identical. Equal values may be shown once.

Target: Estrogen receptor (Ovis aries) (UniProt P49885+Q9TU15)
Experiment: Relative binding affinity against the estrogen receptor using lamb uterine cytosol as a source of receptor and [3H]-estradiol as a tracer
Format: protein assay
Details: Uterus
Summary of the method: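 Competitive radiometric binding on lamb uterine cytosol (105000g supernatant in 0.05 M Tris-HCl, 0.25 M sucrose, 0.1% β-mercaptoethanol, pH 7.4), 5 mg protein/mL. Incubated 3 h at 0 °C with 2 × 10⁻⁹ M [³H]estradiol plus competitor at nine concentrations, 1×10⁻¹⁰ to 1×10⁻⁶ M. Bound/free separated by protamine sulfate precipitation and filtration, then scintillation counting. Logit-transformed; RBA = IC50 estradiol/competitor ×100; mean of two determinations.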

Estrogen receptor (Ovis aries), sequence (Q9TU15 whole entry, looked up, chain 1 of 2): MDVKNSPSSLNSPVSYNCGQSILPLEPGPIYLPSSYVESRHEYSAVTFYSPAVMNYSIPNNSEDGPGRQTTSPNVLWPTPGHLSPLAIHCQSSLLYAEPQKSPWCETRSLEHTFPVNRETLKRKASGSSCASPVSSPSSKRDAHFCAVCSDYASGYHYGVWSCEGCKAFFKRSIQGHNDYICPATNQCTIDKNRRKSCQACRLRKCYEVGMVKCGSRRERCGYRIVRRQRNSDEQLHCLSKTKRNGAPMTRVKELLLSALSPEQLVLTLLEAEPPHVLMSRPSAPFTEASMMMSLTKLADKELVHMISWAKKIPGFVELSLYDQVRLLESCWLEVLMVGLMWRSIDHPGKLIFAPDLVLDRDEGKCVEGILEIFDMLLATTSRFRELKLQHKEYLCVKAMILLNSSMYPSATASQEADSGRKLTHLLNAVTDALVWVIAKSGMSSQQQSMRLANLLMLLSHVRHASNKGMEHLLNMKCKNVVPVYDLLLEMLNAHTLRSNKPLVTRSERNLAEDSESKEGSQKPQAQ
Estrogen receptor (Ovis aries), sequence (P49885 whole entry, looked up, chain 2 of 2): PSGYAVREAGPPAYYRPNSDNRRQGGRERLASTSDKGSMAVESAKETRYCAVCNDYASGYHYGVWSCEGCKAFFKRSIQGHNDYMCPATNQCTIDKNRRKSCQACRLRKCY

RBA | Compound
25% | C[C@]12CC[C@@H]3c4ccc(O)cc4CC[C@H]3[C@@H]1CC[C@@]2(O)c1ccccc1
2.9% | (alpha,beta)-[Cp*Ru(17beta-estradiol)][CF3SO3]
0.1% | [Cp Ru(eta5-17beta-estradienonyl)]

The remaining lines, values behind:

Compound | RBA
C[C@]12CC[C@@H]3c4ccc(O)cc4CC[C@H]3[C@@H]1CC[C@@]2(O)C#Cc1ccccc1 | 27%
17alpha-ferrocenyl-17beta-estradiol | 15%
(17-alpha(phenylethynyl)-17beta-estradiol)tricarbonylchromium | 24%
(17-alpha-phenyl-17beta-estradiol)tricarbonylchromium | 11%
(17alpha)-[Cp Ruphenyl]-17beta-estradiol)][CF3SO3] | 0%
(alpha,beta)-[Cp Ru(17beta-estradiol)][PF6-] | 0.1%
alpha [Cp Ru[eta5-17beta-estradienonyl] [BF4] | 0.44% and 0.46%
